Results as given in ChEMBL document CHEMBL2380254, “Optimization of tocotrienols as antiproliferative and antimigratory leads” (Eur J Med Chem, 2013).

Tests used:
Type in all cases: functional
BT-549 [1] = experiment: Growth inhibition of human BT549 cells assessed as cell growth at 10 uM after 48 hrs by sulforhodamine B assay; details: BT-549, 48 h, read-out: Activity
Method in brief: (§1)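 NCI-60 single-dose screen at 10 µM: cells in RPMI 1640 with 5% FBS, preincubated 24 h, then exposed 48 h at 37 °C. TCA fixation (16% final for suspension cells), SRB staining, absorbance 515 nm. Percent growth relative to time-zero and untreated control plates; negative values indicate cell kill.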

NCI-H460 = experiment: Growth inhibition of human NCI-H460 cells after 48 hrs by sulforhodamine B assay; details: NCI-H460, 48 h
Method in brief: (§2)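 NCI-60 panel cells grown in RPMI 1640 with 5% FBS and 2 mM L-glutamine, seeded at 5000–40,000 cells/well and preincubated 24 h. Five 10-fold dilutions (0.001–100 µM) from DMSO stocks were added for 48 h at 37 °C. Adherent cells were fixed with cold TCA (10% final) for 60 min at 4 °C, stained with 0.4% SRB, and read at 515 nm. GI50 was set where 100×(T−T0)/(C−T0)=50.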

OVCAR-3 = experiment: Growth inhibition of human OVCAR3 cells assessed as cell growth at 10 uM after 48 hrs by sulforhodamine B assay; details: OVCAR-3, 48 h, read-out: Activity
Method in brief: (§3)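 Single-dose NCI-60 screen: adherent cells in RPMI 1640 with 5% FBS were exposed to 10 µM for 48 h at 37 °C after a 24 h preincubation. They were fixed in situ with cold TCA (10% final), stained with 0.4% SRB in 1% acetic acid, solubilized in 10 mM Tris base, and read at 515 nm. Percent growth was taken relative to time-zero and control plates.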

[2] = Growth inhibition of human EKVX cells assessed as cell growth at 10 uM after 48 hrs by sulforhodamine B assay; details: read-out: Activity; method in brief: as §1
OVCAR-4 = experiment: Growth inhibition of human OVCAR4 cells after 48 hrs by sulforhodamine B assay; details: OVCAR-4, 48 h; method in brief: as §2
NCI-H322M [3] = experiment: Growth inhibition of human NCI-H322M cells after 48 hrs by sulforhodamine B assay; method in brief: as §2
HT-29 = experiment: Growth inhibition of human HT-29 cells assessed as cell growth at 10 uM after 48 hrs by sulforhodamine B assay; details: HT-29, 48 h, read-out: Activity; method in brief: as §1
MCF7 = experiment: Growth inhibition of human MCF7 cells assessed as cell growth at 10 uM after 48 hrs by sulforhodamine B assay; details: MCF7, 48 h, read-out: Activity; method in brief: as §3
K562 = experiment: Growth inhibition of human K562 cells assessed as cell growth at 10 uM after 48 hrs by sulforhodamine B assay; details: K562, 48 h, read-out: Activity; method in brief: as §1
NCI-H322M [4] = experiment: Growth inhibition of human NCI-H322M cells assessed as cell growth at 10 uM after 48 hrs by sulforhodamine B assay; details: read-out: Activity; method in brief: as §3
HCT-15 = experiment: Growth inhibition of human HCT15 cells after 48 hrs by sulforhodamine B assay; details: HCT-15, 48 h
Method in brief: (§4)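 NCI-60 screen: cells in RPMI 1640 with 5% FBS and 2 mM glutamine, 5000–40,000 cells/well, preincubated 24 h. Five concentrations (10-fold dilutions; 100 to 0.001 µM) applied for 48 h at 37 °C. TCA fixation, SRB stain, absorbance at 515 nm. Time-zero plates included; GI50 where 100×(T−T0)/(C−T0)=50.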

M14 = experiment: Growth inhibition of human M14 cells after 48 hrs by sulforhodamine B assay; details: M14, 48 h; method in brief: as §4
DU-145 = experiment: Growth inhibition of human DU145 cells after 48 hrs by sulforhodamine B assay; details: DU-145, 48 h; method in brief: as §4
IGROV-1 = experiment: Growth inhibition of human IGROV1 cells after 48 hrs by sulforhodamine B assay; details: IGROV-1, 48 h; method in brief: as §4
[5] = Growth inhibition of human HCC2998 cells after 48 hrs by sulforhodamine B assay; details: HCC 2998, 48 h; method in brief: as §4
[6] = Growth inhibition of human Hs 578T cells assessed as cell growth at 10 uM after 48 hrs by sulforhodamine B assay; details: read-out: Activity; method in brief: as §1
[7] = Growth inhibition of human NCI-ADR-RES cells assessed as cell growth at 10 uM after 48 hrs by sulforhodamine B assay; details: read-out: Activity; method in brief: as §3
UACC-62 = experiment: Growth inhibition of human UACC62 cells after 48 hrs by sulforhodamine B assay; details: UACC-62, 48 h
Method in brief: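 NCI-60 five-dose screen. Cells were grown in RPMI 1640 with 5% FBS and 2 mM L-glutamine, plated at 5000–40,000 cells/well and incubated 24 h before dosing, with T0 plates TCA-fixed. DMSO stocks were diluted to doses of […] and exposed 48 h at 37 °C, 5% CO2. Cells were fixed with cold TCA (final 10%, 60 min, 4 °C), stained with 0.4% SRB in 1% acetic acid for 10 min, solubilized in 10 mM trizma base and read at 515 nm. GI50 is where 100×(T−T0)/(C−T0)=50.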

SN12C = experiment: Growth inhibition of human SN12C cells assessed as cell growth at 10 uM after 48 hrs by sulforhodamine B assay; details: read-out: Activity
Method in brief: (§5)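 Single-dose NCI-60 test at 10 µM. Cells were grown in RPMI 1640 with 5% FBS and 2 mM L-glutamine, preincubated 24 h, with T0 plates TCA-fixed. Exposure was 48 h at 37 °C, 5% CO2. Cells were fixed with cold TCA (final 10%, 4 °C, 60 min), stained with SRB and read at 515 nm. Percent growth was taken relative to T0 and untreated control; negative values denote cell kill.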

HL-60(TB) = experiment: Growth inhibition of human HL-60(TB) cells after 48 hrs by sulforhodamine B assay; details: HL-60, 48 h
Method in brief: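 HL-60(TB) cells (suspension) grown in RPMI 1640 with 5% FBS and 2 mM L-glutamine. They were plated and preincubated for 24 h, with T0 plates fixed at that point. Drug was given at five 10-fold dilutions for 48 h at 37 °C. Settled cells were fixed with TCA (16% final), stained with 0.4% SRB in 1% acetic acid and read at 515 nm. GI50 was taken where 100×(T−T0)/(C−T0)=50.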

BT-549 [8] = experiment: Growth inhibition of human BT549 cells after 48 hrs by sulforhodamine B assay; details: BT-549, 48 h; method in brief: as §4
MDA-MB-435 = experiment: Growth inhibition of human MDA-MB-435 cells after 48 hrs by sulforhodamine B assay; details: MDA-MB-435, 48 h; method in brief: as §2
SK-OV-3 = experiment: Growth inhibition of human SKOV3 cells assessed as cell growth at 10 uM after 48 hrs by sulforhodamine B assay; details: SK-OV-3, 48 h, read-out: Activity; method in brief: as §5
CCRF-CEM = experiment: Growth inhibition of human CCRF-CEM cells assessed as cell growth at 10 uM after 48 hrs by sulforhodamine B assay; details: read-out: Activity; method in brief: as §1
A549 [9] = experiment: Growth inhibition of human A549/ATCC cells assessed as cell growth at 10 uM after 48 hrs by sulforhodamine B assay; details: A549, 48 h, read-out: Activity; method in brief: as §1
A549 [10] = experiment: Growth inhibition of human A549/ATCC cells after 48 hrs by sulforhodamine B assay; details: A549, 48 h; method in brief: as §4

SMILES | GI50 (NCI-H460) | growth at 10 µM (OVCAR-3) | GI50 (OVCAR-4) | GI50 (NCI-H322M [3]) | growth at 10 µM (HT-29) | growth at 10 µM (MCF7) | growth at 10 µM (NCI-H322M [4]) | GI50 (HCT-15) | GI50 (M14) | GI50 (DU-145) | GI50 (IGROV-1) | GI50 [5] | growth at 10 µM [7] | GI50 (UACC-62) | growth at 10 µM (SN12C) | GI50 (HL-60(TB)) | GI50 (BT-549 [8]) | GI50 (MDA-MB-435) | growth at 10 µM (SK-OV-3) | growth at 10 µM (CCRF-CEM) | also measured
CC(C)=CCC/C(C)=C/CC/C(C)=C/CC[C@]1(C)CCc2c3c(cc(C)c2O1)OCN(C1CCN(Cc2ccccc2)CC1)C3 | 618 nM | -47.9% | 1540 nM | 1850 nM | 22.7% | -36% | 19% | 4030 nM | 1890 nM | 1890 nM | 1560 nM | 626 nM | 62.9% | 1480 nM | 1.77% | 349 nM | 1890 nM | 1200 nM | 109% | 2.34% | growth at 10 µM (BT-549 [1]): 109%; growth at 10 µM [2]: 78%; growth at 10 µM (K562): -29.3%; growth at 10 µM [6]: -6.43%; growth at 10 µM (A549 [9]): 49.6%; GI50 (A549 [10]): 1570 nM
CC(C)=CCC/C(C)=C/CC/C(C)=C/CC[C@]1(C)CCc2c3c(cc(C)c2O1)OCN(CCCCO)C3 | 6180 nM | -20.8% | 16400 nM | 17200 nM | 2.06% | -81.2% | 48.5% | 17700 nM | 21000 nM | 16700 nM | 14800 nM | 9780 nM | -68.8% | 17500 nM | 19.3% | 18800 nM | 20200 nM | 17000 nM | 26.4% | -0.6% | growth at 10 µM (BT-549 [1]): 88.2%; growth at 10 µM [2]: 85.4%; growth at 10 µM [6]: 44.8%; growth at 10 µM (A549 [9]): -37.7%; GI50 (A549 [10]): 15500 nM
CC(C)=CCC/C(C)=C/CC/C(C)=C/CC[C@]1(C)CCc2c3c(c(C)c(C)c2O1)OCN(CCCCCO)C3 | 5180 nM | 65.2% | 5680 nM | 6350 nM | 55.1% | 24.3% | 91% | 6240 nM | 6630 nM | 6280 nM | 6180 nM | 2530 nM | 82.5% | 5870 nM | 78.5% | 6260 nM | 7340 nM | 5800 nM | 101% | 54.9% | growth at 10 µM (BT-549 [1]): 114%; growth at 10 µM [2]: 90.6%; growth at 10 µM (K562): -55.4%; growth at 10 µM [6]: 97.3%; growth at 10 µM (A549 [9]): 80.3%; GI50 (A549 [10]): 6190 nM
COc1ccc(CCN2COc3cc(C)c4c(c3C2)CC[C@@](C)(CC/C=C(\C)CC/C=C(\C)CCC=C(C)C)O4)cc1OC | 2180 nM | -22.9% | 1630 nM | 2710 nM | 0.54% | -65.7% | 4.19% | 1930 nM | 1790 nM | 1940 nM | 2080 nM | 1480 nM | 49.1% | 1640 nM | 37% | 1900 nM | 1970 nM | 1660 nM | 92.8% | 0.64% | growth at 10 µM (BT-549 [1]): 105%; growth at 10 µM [2]: 85.5%; growth at 10 µM (K562): 3.17%; growth at 10 µM (A549 [9]): 58.4%; GI50 (A549 [10]): 1900 nM
CC(C)=CCC/C(C)=C/CC/C(C)=C/CC[C@]1(C)CCc2c3c(cc(C)c2O1)OCN(CCCCCCO)C3 | 692 nM | -61.6% | 518 nM | 3750 nM | -25.8% | -90.4% | -61% | 1100 nM | 979 nM | 1000 nM | 1280 nM | 663 nM | -64.1% | 4850 nM | 40.3% | 1370 nM | 6150 nM | 967 nM | -37.2% | -20.6% | growth at 10 µM (BT-549 [1]): 41.6%; growth at 10 µM [6]: 29.8%; growth at 10 µM (A549 [9]): -34.7%; GI50 (A549 [10]): 607 nM
CC(C)=CCC/C(C)=C/CC/C(C)=C/CC[C@]1(C)CCc2c3c(cc(C)c2O1)OCN(CCCCCCCCO)C3 | 710 nM | -85.4% | 585 nM | 5130 nM | -77.2% | -93.3% | -76.3% | 3000 nM | 1140 nM | 1080 nM | 1340 nM | 583 nM | 18.7% | 4790 nM | -70.7% | 1030 nM | 5690 nM | 1160 nM | -56.9% | -29.7% | growth at 10 µM [2]: -53.4%; growth at 10 µM [6]: 12%; growth at 10 µM (A549 [9]): -85.3%; GI50 (A549 [10]): 616 nM
CC(C)=CCC/C(C)=C/CC/C(C)=C/CC[C@]1(C)CCc2c3c(c(C)c(C)c2O1)OCN(CCCCO)C3 | 1940 nM | 79.9% | 3110 nM | > 10000 nM | 54.4% | 10.1% | 84.8% | 4800 nM | 5990 nM | 6550 nM | 6530 nM | 1840 nM | 57.5% | > 10000 nM | 76.8% | 3860 nM | > 10000 nM | 4680 nM | 76.9% | 39.9% | growth at 10 µM (BT-549 [1]): 104%; growth at 10 µM [2]: 108%; growth at 10 µM [6]: 91.6%; growth at 10 µM (A549 [9]): 70%; GI50 (A549 [10]): 3300 nM
